Measured values from paper PMC5929363 (Radiology, 2017).

Tests used:
[1] = Gd blood plasma clearance in rats; assay type: in vivo; conditions: rat, after 10 μmol/kg i.v., exponential decay fit, n=4/time point
Summary of the method: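 After i.v. probe injection, rat blood plasma sampled over 2 h (n = 4 per time point). Gadolinium quantified by HPLC/ICP-MS. Plasma concentration–time data fitted to exponential decay to give clearance half-life.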

[2] = In vivo plasma stability/metabolites by HPLC-ICP-MS; set-up: species or system rat; conditions: HPLC-ICP-MS of blood plasma
Summary of the method: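 Rat plasma sampled over 2 h after i.v. probe injection. HPLC/ICP-MS separated intact probe from any metabolites. Intact probe expressed as percentage of circulating gadolinium at each time point.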

Gd elimination route = assay type: in vivo; conditions: rat, 24-hour collection period, % of the Gd recovered
[3] = system: CCl4 mouse model of liver fibrosis; assay: Molecular MR imaging of liver fibrosis, CCl4 mouse model, 7.0 T; assay type: in vivo
Summary of the method: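 C57BL6 mice received i.p. CCl4 0.4 μL/g (1:5 in olive oil) twice weekly for 10 weeks; controls received olive oil. Mice were imaged at baseline and 1 week after the last dose at 7.0 T under 1–2% isoflurane, using ungated T1-weighted RARE (TE 4.5 ms, factor 8, TR 600 ms) before and up to 30 min after i.v. 10 μmol/kg. Liver–muscle ΔCNR was analysed as AUC and at the time of maximal difference between fitted exponential curves. Analysis was blinded.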

[4] = Gd biodistribution in ex vivo rat tissue by ICP-MS
Summary of the method: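 Rats dosed i.v. with 10 μmol/kg probe. Tissues harvested ex vivo 1 and 14 days post-injection. Gadolinium measured by ICP-MS and expressed as % injected dose per gram of tissue.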

[5] = system: BDL rat model of liver fibrosis; assay: Molecular MR imaging of liver fibrosis, BDL rat model, 1.5 T; assay type: in vivo; conditions: for ΔCNR at 15 minutes post CM-101 / Area under the ΔCNR curve (AUC), liver vs muscle: 1.5 T
Summary of the method: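 Male CD rats underwent common bile duct ligation or sham surgery and were imaged at day 19. Imaging at 1.5 T under 1–2% isoflurane used respiratory-gated 3D inversion-recovery FLASH (TI 250 ms, TE 2.44 ms, effective TR ~1000 ms), before and up to 30 min after i.v. 10 μmol/kg. ΔCNR was liver-minus-muscle SNR, giving AUC and ΔCNR at the maximal diseased–control difference time. R1 maps (TI 50–1000 ms) were acquired pre and 30 min post and fitted voxelwise. Analysis was blinded.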

[6] = baseline mice, n=11, 10 μmol/kg i.v.
[7] = sham rats, n=11, 10 μmol/kg i.v.

CC(C)C[C@H](NC(=O)[C@@H]1CSSC[C@H](NC(=O)[C@H](Cc2c[nH]cn2)NC(=O)[C@H](Cc2c[nH]c3ccccc23)NC(=O)[C@H](CCCCNC(=O)CCC(C(=O)O)N2CCN(CC(=O)O)CCN(CC(=O)O)CCN(CC(=O)O)CC2)NC(=O)CNC(=O)CCC(C(=O)O)N2CCN(CC(=O)O)CCN(CC(=O)O)CCN(CC(=O)O)CC2)C(=O)N[C@@H]([C@@H](C)O)C(=O)N[C@@H]([C@@H](C)O)C(=O)N[C@@H](CCCCNC(=O)CCC(C(=O)O)N2CCN(CC(=O)O)CCN(CC(=O)O)CCN(CC(=O)O)CC2)C(=O)N[C@@H](Cc2ccccc2)C(=O)N2CCC[C@H]2C(=O)N[C@@H](Cc2c[nH]cn2)C(=O)N[C@@H](Cc2c[nH]cn2)C(=O)N[C@@H](Cc2ccc(O)cc2)C(=O)N1)C(=O)N[C@@H](Cc1ccc(O)cc1)C(=O)N[C@@H](Cc1ccc(-c2ccccc2)cc1)C(N)=O (stereo partly drawn) [CM-101]
Gd blood plasma clearance half-life t1/2 [1]: 6.8 ± 2.4 min
Intact CM-101 as % of circulating Gd in plasma ([2]; 60 – 120 minutes post injection): about 50%
Intact CM-101 as % of circulating Gd in plasma ([2]; 3 minutes post injection): 97%
Intact CM-101 as % of circulating Gd in plasma ([2]; 15 minutes post injection): 77%
Gd recovered found in the feces (Gd elimination route): 0.8%
Gd recovered found in the urine (Gd elimination route): 99.2%
Area under the ΔCNR curve (AUC), liver vs muscle ([3]; CCl4 treated mice (10 weeks), n=8, 10 μmol/kg i.v.): 601±150
ΔCNR at 10 minutes post CM-101 ([3]; CCl4 treated mice, n=8, 10 μmol/kg i.v.): 18.3±6.5
Area under the ΔCNR curve (AUC), liver vs muscle [3, 6]: 163±54
ΔCNR at 10 minutes post CM-101 [3, 6]: 5.2±1.0
Fold drop of tissue Gd levels from 24-hours to 14 days ([4]; rat tissues): about 10 fold
Tissue Gd levels at 24-hours (upper bound over all tissues) ([4]; rat, all tissues, 24 hours after CM-101 injection): < 3.9±0.6 %ID/g
Gd (% ID/g) @ 24-hours, Bone ([4]; rat, bone, 24 hours after 10 μmol/kg i.v., ICP-MS, n=7): 0.07±0.02 % ID/g
Gd (% ID/g) @ 14-days, Bone ([4]; rat, bone, 14 days after 10 μmol/kg i.v., ICP-MS, n=8): 0.01 % ID/g
Gd (% ID/g) @ 14-days, Kidney ([4]; rat, kidney, 14 days after 10 μmol/kg i.v., ICP-MS, n=8): 0.33±0.12 % ID/g
ΔCNR at 15 minutes post CM-101 ([5]; BDL rats, n=8, 10 μmol/kg i.v.): 13.6±3.2
Change in liver R1 relaxation rate (ΔR1) 30 minutes post CM-101 injection ([5]; BDL rats, n=8, 1.5 T): 0.50 ± 0.23 s⁻¹
Area under the ΔCNR curve (AUC), liver vs muscle ([5]; BDL rats, n=8, 19 days post procedure, 10 μmol/kg i.v.): 73.1±17.1
Area under the ΔCNR curve (AUC), liver vs muscle [5, 7]: 23.2±15.2
ΔCNR at 15 minutes post CM-101 [5, 7]: 5.7±4.2
Change in liver R1 relaxation rate (ΔR1) 30 minutes post CM-101 injection ([5]; sham rats, n=11, 1.5 T): 0.15 ± 0.14 s⁻¹
